Laboratory results reported in ChEMBL document CHEMBL2177064, “Discovery and optimization of a novel spiropyrrolidine inhibitor of β-secretase (BACE1) through fragment-based drug design” (J Med Chem, 2012).

Tests used:
[1] = Permeability from basal to apical side of RRCK cells at 2 uM; format: ADME, cell-based, Canis lupus familiaris, MDCKII-LE; details: dog, MDCK; read-out: permeability
Procedure, shortened: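 Basal→apical transfer rate of test compound at 2 μM across contiguous RRCK cell monolayers, quantified by MS.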

[2] = Intrinsic clearance in human liver microsomes assessed per mg of protein; format: ADME, Microsome; details: read-out: CLH
[3] = Permeability from apical to basal side of MDCK cells; format: ADME, cell-based, Canis lupus familiaris; details: dog, read-out: permeability
Procedure, shortened: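 Test compound applied at 2 μM to contiguous cell monolayers. Apical-to-basal transfer rate quantified by mass spectrometry.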

SMILES | Papp B→A at 2 µM [1] [×10⁻⁶ cm/s] | microsomal CLint [2] [µL/min/mg] | Papp A→B [3] [×10⁻⁶ cm/s]
COC(=O)N1CCC(OC(=O)[C@H]2C[C@]3(CN2)C(=O)Nc2ccccc23)CC1 | 20.9 |  | 
O=C(OCc1ccccc1)[C@H]1C[C@]2(CN1)C(=O)Nc1ccccc12 | 30.4 |  | 
N#Cc1ccc(COC(=O)[C@H]2C[C@]3(CN2)C(=O)Nc2ccccc23)cc1 | 18.4 |  | 
O=C(OCc1ccc(Br)cc1)[C@H]1C[C@]2(CN1)C(=O)Nc1ccccc12 | 7.11 |  | 
N#Cc1ccc(COC(=O)[C@H]2C[C@]3(CN2)C(=O)Nc2ccccc23)cc1Br | 10.2 |  | 
N#CC1(OC(=O)[C@H]2C[C@]3(CN2)C(=O)Nc2ccccc23)CCCCC1 | 22.7 |  | 
O=C1Nc2ccccc2[C@@]12CN[C@@H](COCc1ccccc1)C2 | 23.9 | 24.7 | 
O=C1Nc2ccccc2[C@@]12CN[C@@H](CCCc1ccccc1)C2 | 11.4 | 91.3 | 
O=C1Nc2ccccc2[C@]12CCNC2 |  |  | 12.2
O=C1Nc2ccccc2[C@@]12CN[C@@H](CNCc1ccccc1)C2 | 13.5 | 76.7 | 
O=C1Nc2ccccc2[C@@]12CN[C@@H](CNCc1cccc(C(F)(F)F)c1)C2 |  | 94.8 | 
CNC(=O)[C@H]1C[C@]2(CN1)C(=O)Nc1ccccc12 | 4.86 | 14.3 | 
CN(C)C(=O)[C@H]1C[C@]2(CN1)C(=O)Nc1ccccc12 |  | < 8 | 
CN(C(=O)[C@H]1C[C@]2(CN1)C(=O)Nc1ccccc12)C1CCOCC1 | 2.92 | < 8 | 
O=C(NCc1ccccc1)[C@H]1C[C@]2(CN1)C(=O)Nc1ccccc12 |  | 15 | 
COC(=O)[C@H]1C[C@]2(CN1)C(=O)Nc1ccccc12 | 29.5 |  | 
O=C(OC1CCOCC1)[C@H]1C[C@]2(CN1)C(=O)Nc1ccccc12 | 25 |  | 
O=C(OC1CCS(=O)(=O)c2ccc(Br)cc21)[C@H]1C[C@]2(CN1)C(=O)Nc1ccccc12 (mixture of isomers) | 49.1 |  | 
O=C1Nc2ccccc2[C@@]12CN[C@@H](c1ccccc1)C2 (racemic) | 29.6 | 16.6 | 
